≈ marks a conversion by molar mass, not a printed value. Entries after “also recorded” stand apart in the source; their conditions may differ.
Key:
[1] = homologous standards for the HPLC regression; cited from earlier work
[2] = Cytotoxicity to RAW 264.7 cells in the iNOS assay; format: cell-based, mouse; conditions: mouse, RAW 264.7 macrophages
RAW 264.7 cells = assay: Cytotoxicity to RAW 264.7 cells in the iNOS assay; format: cell-based, mouse; conditions: RAW 264.7 cells, same assay
Cytotoxicity [3] = format: cell-based; conditions: African green monkey, Vero kidney fibroblasts
In short: (§1)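 Anti-proliferative assay run alongside four human tumour lines (SK-MEL, KB, BT-549, SK-OV-3) and two noncancerous kidney lines (Vero, LLC-PK11). Doxorubicin served as the positive control.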

[4] = Cytotoxicity towards HL-60 cells in the antioxidant assay; format: cell-based; conditions: human, HL-60 promyelocytic leukemia cells
Cytotoxicity [5] = format: cell-based; conditions: human, SK-OV-3 ovary carcinoma cells
In short: as §1

Cytotoxicity [6] = format: cell-based; conditions: human, BT-549 breast ductal carcinoma cells
In short: as §1

Cytotoxicity [7] = format: cell-based; conditions: human, KB oral epidermal carcinoma cells
In short: as §1

Cytotoxicity [8] = format: cell-based; conditions: pig, LLC-PK11 kidney epithelial cells
In short: as §1

mosquito larvae = assay: Mosquito larvae toxicity bioassay; format: in vivo; conditions: Figure 4
In short: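 Larval toxicity bioassay, run in triplicate. Controls were untreated, DMSO-acetone carrier, and permethrin as the positive control.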

Phomopsis viticola = assay: Antifungal broth dilution microbioassay, Phomopsis viticola; format: cell-based; conditions: at the highest concentrations, Figure 2D
In short: (§2)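 Broth microdilution adapted from the NCCLS M27-A yeast method for conidia-forming filamentous plant-pathogenic fungi. The commercial fungicide captan served as the internal standard in every assay. Means were compared by SAS analysis of variance with Fisher's protected LSD. For P. viticola and P. obscurans, activity was read at 120 and 144 h of incubation.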

Botrytis cinerea = assay: Antifungal broth dilution microbioassay, Botrytis cinerea; format: cell-based
In short: as §2

Cytotoxicity [9] = format: cell-based; conditions: human, SK-MEL malignant melanoma cells
In short: as §1

Phomopsis obscurans = assay: Antifungal broth dilution microbioassay, Phomopsis obscurans; format: cell-based; conditions: 120 and 144 h (from 120 to 144 h)
In short: as §2

| SMILES | log P (known constants of standards) [1] | IC50 [2] | Inhibition of iNOS activity (NO production) in RAW 264.7 cells IC50 Cytotoxicity (RAW 264.7 cells) | IC50 (Cytotoxicity [3]) | IC50 [4] | IC50 (Cytotoxicity [5]) | IC50 (Cytotoxicity [6]) | IC50 (Cytotoxicity [7]) | IC50 (Cytotoxicity [8]) | Toxicity to mosquito larvae (mosquito larvae) | Antifungal activity against P. viticola (Phomopsis viticola) | Growth inhibition of B. cinerea (Botrytis cinerea; 48 h) | Growth inhibition of B. cinerea (Botrytis cinerea; 72 h) | IC50 (Cytotoxicity [9]) | Antifungal activity against P. obscurans (Phomopsis obscurans) |
| --- | --- | --- | --- | --- | --- | --- | --- | --- | --- | --- | --- | --- | --- | --- | --- |
| CCCc1ccccc1 [propylbenzene] | 3.69 | – | – | – | – | – | – | – | – | – | – | – | – | – | – |
| Oc1ccc(/C=C/c2cc(O)cc(O)c2)cc1 [Compound 24, resveratrol, reference compound] | – | > 25 µg/mL | no cytotoxicity | > 25 µg/mL | 8 µg/mL (≈ 35 µM) | > 25 µg/mL | > 25 µg/mL | > 25 µg/mL | > 25 µg/mL | significantly lower toxicity | essentially inactive | minimal activity | no activity | > 25 µg/mL | – |
| COc1cc(/C=C/c2ccc(O)cc2)cc(OC)c1 [Compound 21, pterostilbene] | – | > 25 µg/mL | no cytotoxicity | > 25 µg/mL | 21 µg/mL (≈ 81.9 µM) | > 25 µg/mL | > 25 µg/mL | > 25 µg/mL | > 25 µg/mL | highest activity; also recorded: somewhat greater activity | – | – | – | > 25 µg/mL | – |
| CC(C)/C=C/c1c(O)cc(/C=C/c2ccc(O)cc2)cc1O [Compound 3, arachidin-3] | – | > 25 µg/mL | no cytotoxicity | > 25 µg/mL | > 25 µg/mL | > 25 µg/mL | > 25 µg/mL | > 25 µg/mL | > 25 µg/mL | – | – | – | – | > 25 µg/mL | did not exhibit any activity |
| CC(C)=CCc1c(O)cc(/C=C/c2ccc(O)cc2)cc1O [Compound 2, arachidin-2] | – | > 25 µg/mL | no cytotoxicity | 13.5 µg/mL (≈ 45.6 µM) | 16 µg/mL (≈ 54 µM) | > 25 µg/mL | 7.5 µg/mL (≈ 25.3 µM) | 22.5 µg/mL (≈ 75.9 µM) | 13.5 µg/mL (≈ 45.6 µM) | – | – | – | – | 20 µg/mL (≈ 67.5 µM) | did not exhibit any activity |

From publication PMC3063522 (Journal of agricultural and food chemistry, 2011)
